In publication PMC9801203 (Poultry Science, 2022):
Where two headings read alike, the source gives them in different places. Marks after values point to notes of the source that are not given here.

Columns and labels:
[1] = pigs; ref Harwig et al., 1983; cited from earlier work
HeLa cells = conditions: acute toxicity, ref Xiao et al., 1996; cited from earlier work
chicken embryos [2] = format: in vivo, Gallus gallus domesticus; conditions: for effect on chick quality (in words): compared with control group; for Early dead embryos: embryos dead up to 7 d of incubation; for Late dead embryos: embryos died after 7 d of incubation; for Hatchability: hatchability of fertile eggs; for BW: hatched chicks; for BW / Chicks quality: Average score of chicks with score <100: mean ± SD; for Chicks quality: Average score of all chicks: maximum score 100, mean ± SD
Procedure, shortened: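 Hatching eggs in groups of 30 per repetition: one control without puncture, one punctured without injection. A 0.5 mm needle puncture delivered 0.25, 0.50 or 0.75 µg/egg in 50 µL ultrapure water (sonicated, autoclaved 108°C, 3 min); the site was sealed with plaster. Incubation at 37.5–38.5°C and 50–60% RH, turned 45° every 2 h. Candling at days 6 and 18; early deaths ≤7 d. Hatched chicks were weighed and quality-scored (maximum 100).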

[3] = humans, calculated; ref Sueck et al. (2019b); cited from earlier work
[4] = tested on: chicken embryo fibroblasts cell line SL-29 (ATCC CRL1590); experiment: MTT cytotoxicity assay, 48 h exposure; format: cell-based, Gallus gallus
Procedure, shortened: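 SL-29 chicken embryo fibroblasts were grown in DMEM with 5% FBS, 5% tryptose phosphate broth, 2 mM L-glutamine and penicillin/streptomycin at 37°C and 5% CO2. Cells were exposed to a ten-point twofold dilution series for 48 h at 37°C and 5% CO2. MTT (5 mg/mL stock in PBS) was added for 4 h and removed. Formazan was dissolved in DMSO and absorbance read at 510 nm. Samples below 50% were considered toxic.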

embryos of Danio rerio = conditions: ref Haq et al., 2016; cited from earlier work
[5] = chickens; ref Galtier et al., 1981; cited from earlier work
chicken embryos [6] = conditions: 1 µg/egg, after 9 d of incubation; ref Hassan et al. (2012a); cited from earlier work
IHKE cells = conditions: cytotoxicity, ref Bittner et al., 2015; cited from earlier work
[7] = toxin levels in tissues of hatched chicks after in ovo injection; format: in vivo, Gallus gallus domesticus; conditions: for Toxin level in heart / Toxin level in kidneys / Toxin level in liver / Toxin level in serum / Toxin level in yolk sac: hatched chicks, mean ± SD; for presence as potential metabolite of OTA and 2’R-OTA in isolated organs: chicks after in ovo injection of OTA or 2’R-OTA
Procedure, shortened: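 Eggs (30/group) punctured with a 0.5 mm needle, injected with test compound at 0.25, 0.50 or 0.75 µg/egg in 50 µL ultra-pure water, sealed; incubated 37.5–38.5°C, 50–60% RH, turned 45° every 2 h. Hatched chicks decapitated; serum and tissues (200 mg) deconjugated with β-glucuronidase/arylsulfatase overnight at 37°C, acetonitrile-based extraction, ¹³C₂₀-OTA internal standard, HPLC-MS/MS positive mode.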

[8] = tested on: human liver carcinoma cell line HepG2; conditions: HepG2 cells; ref Cramer et al. (2010); cited from earlier work
[9] = tested on: serum-free cultures of embryonic brains of Tetra SL chick stage 29; conditions: 8-day exposure, embryonic chick brain cultures; ref Bruinink et al. (1998); cited from earlier work
[10] = MTT reduction, SL-29 cells, 48 h exposure

## C[C@@H]1Cc2c(Cl)cc(C(=O)N[C@@H](Cc3ccccc3)C(=O)O)c(O)c2C(=O)O1 [OTA, ochratoxin A]
[1]
  order of organs in which the toxin accumulated: kidneys > liver > muscle tissue and fat
HeLa cells
  IC50: 5 µM
Chicken embryos [2]
  effect on chick quality (in words): considerably reduced the number of chicks with a score of 100
Chicken embryos [2]; in ovo injection 0.25 µg/egg
  Chicks quality: Chicks with score 100: 82.7%^bc
  Early dead embryos: 12.2%^b
  Late dead embryos: 4.4%^b
  Hatchability: 58.9%^b
  BW: 41.53 ± 3.06^a g
  Chicks quality: Average score of all chicks: 97.02 ± 9.51^b
  Chicks quality: Average score of chicks with score <100: 82.78 ± 17.33^a
Chicken embryos [2]; in ovo injection 0.50 µg/egg
  Early dead embryos: 12.2%^b
  Late dead embryos: 8.9%^b
  Hatchability: 50.0%^ab
  BW: 41.59 ± 3.12^a g
  Chicks quality: Average score of all chicks: 98.77 ± 4.52^b
  Chicks quality: Average score of chicks with score <100: 88.00 ± 9.27^a
Chicken embryos [2]; in ovo injection 0.75 µg/egg
  Chicks quality: Chicks with score 100: 63.3%^a
  Early dead embryos: 31.1%^d
  Late dead embryos: 4.4%^b
  Hatchability: 35.6%^a
  BW: 41.42 ± 3.71^a g
  Chicks quality: Average score of all chicks: 91.03 ± 19.55^a
  Chicks quality: Average score of chicks with score <100: 75.55 ± 26.30^b
[3]
  biological half-life: 1 mo
[4]; Gallus gallus, Fibroblast, 48 h
  IC50: 0.24 µM
Embryos of Danio rerio
  teratogenicity and mortality (in words): high OTA teratogenicity
[5]
  half-life: 4.1 h
Chicken embryos [6]
  embryo defect: beak hypoplasia: 45%
  embryo defect: beak retrognathism: 12%
  embryo defect: cleft spine: 10%
  embryo defect: exencephaly: 4%
  embryo defect: microphthalmia: 35%
  embryo defect: no eye development: 49%
  embryo defect: nonunited abdominal integuments: 8%
  embryo defect: reduced body weight: 15%
IHKE cells
  IC50: 0.5 µM
[7]; in ovo injection 0.25 µg/egg
  Toxin level in heart: 0.00 ± 0.00a µg/kg
  Toxin level in kidneys: 2.70 ± 0.07 µg·days/kg
  Toxin level in liver: 4.37 ± 0.04 µg·days/kg
  Toxin level in serum: 0.22 ± 0.00b µg/kg
  Toxin level in yolk sac: 7.04 ± 0.08c µg/kg
[7]; in ovo injection 0.50 µg/egg
  Toxin level in heart: 0.25 ± 0.01b µg/kg
  Toxin level in kidneys: 4.56 ± 0.21e µg/kg
  Toxin level in liver: 7.12 ± 0.19e µg/kg
  Toxin level in serum: 0.31 ± 0.00c µg/kg
  Toxin level in yolk sac: 10.43 ± 0.21e µg/kg
[7]; in ovo injection 0.75 µg/egg
  Toxin level in heart: 0.59 ± 0.01 µg·days/kg
  Toxin level in kidneys: 11.83 ± 0.35g µg/kg
  Toxin level in liver: 16.02 ± 0.28g µg/kg
  Toxin level in serum: 0.61 ± 0.01e µg/kg
  Toxin level in yolk sac: 12.40 ± 0.31f µg/kg

## C[C@@H]1Cc2c(Cl)cc(C(=O)N[C@H](Cc3ccccc3)C(=O)O)c(O)c2C(=O)O1 [2’R-OTA, 2’R-ochratoxin A]
Chicken embryos [2]
  effect on chick quality (in words): did not reduce chick quality
Chicken embryos [2]; in ovo injection 0.25 µg/egg
  Chicks quality: Chicks with score 100: 96.6%^c
  Early dead embryos: 14.4%^bc
  Late dead embryos: 6.6%^b
  Hatchability: 61.1%^b
  BW: 41.83 ± 2.54^a g
  Chicks quality: Average score of all chicks: 98.97 ± 5.57^b
  Chicks quality: Average score of chicks with score <100: 80.00 ± 0.00^a
Chicken embryos [2]; in ovo injection 0.50 µg/egg
  Chicks quality: Chicks with score 100: 68.6%^ab
  Early dead embryos: 15.5%^bc
  Late dead embryos: 4.4%^b
  Hatchability: 58.9%^b
  BW: 41.59 ± 2.91^a g
  Chicks quality: Average score of all chicks: 96.03 ± 8.37^ab
  Chicks quality: Average score of chicks with score <100: 87.36 ± 10.85^a
Chicken embryos [2]; in ovo injection 0.75 µg/egg
  Chicks quality: Chicks with score 100: 70.8%^b
  Early dead embryos: 21.1%^c
  Late dead embryos: 11.1%^c
  Hatchability: 46.7%^b
  BW: 42.43 ± 2.90^a g
  Chicks quality: Average score of all chicks: 94.08 ± 14.62^ab
  Chicks quality: Average score of chicks with score <100: 79.71 ± 21.88^ab
[3]
  biological half-life: approx. 6 mo
[4]; [10]
  IC50: 6.54 µM
[7]; in ovo injection 0.25 µg/egg
  Toxin level in heart: 0.00 ± 0.00a µg/kg
  Toxin level in kidneys: 1.18 ± 0.07b µg/kg
  Toxin level in liver: 1.11 ± 0.02b µg/kg
  Toxin level in serum: 0.38 ± 0.00 µg·days/kg
  Toxin level in yolk sac: 4.65 ± 0.04b µg/kg
[7]; in ovo injection 0.50 µg/egg
  Toxin level in heart: 0.32 ± 0.02c µg/kg
  Toxin level in kidneys: 1.59 ± 0.07c µg/kg
  Toxin level in liver: 2.81 ± 0.16c µg/kg
  Toxin level in serum: 0.30 ± 0.00c µg/kg
  Toxin level in yolk sac: 7.52 ± 0.26 µg·days/kg
[7]; in ovo injection 0.75 µg/egg
  Toxin level in heart: 0.87 ± 0.02e µg/kg
  Toxin level in kidneys: 5.19 ± 0.14f µg/kg
  Toxin level in liver: 12.68 ± 0.10f µg/kg
  Toxin level in serum: 1.87 ± 0.02f µg/kg
  Toxin level in yolk sac: 19.83 ± 0.63g µg/kg
[8]
  cytotoxic effect relative to OTA: approx. Tenfold lower cytotoxic effect

## C[C@@H]1Cc2c(Cl)cc(C(=O)O)c(O)c2C(=O)O1 [OTα, α-ochratoxin]
HeLa cells
  IC50: 560 µM
[4]; [10]
  IC50: 5.26 µM
Embryos of Danio rerio
  teratogenicity and mortality (in words): negligible teratogenicity and mortality
[9]
  neurotoxic effects not observed up to (concentration): ≥ 15 µM
IHKE cells
  nontoxic up to (concentration): ≥ 50 µM
[7]
  presence as potential metabolite of OTA and 2’R-OTA in isolated organs: not found in any of the organs tested above the LOD

## C[C@@H]1Cc2ccc(C(=O)N[C@@H](Cc3ccccc3)C(=O)O)c(O)c2C(=O)O1 [OTB, ochratoxin B]
[4]; [10]
  IC50: 7.96 µM
[7]
  presence as potential metabolite of OTA and 2’R-OTA in isolated organs: not found in any of the organs tested above the LOD
